This passage reports EC50 results from ChEMBL document CHEMBL1156009, “Eleven amino acid glucagon-like peptide-1 receptor agonists with antidiabetic activity” (J Med Chem, 2009).

pEC50: −log10 of the molar value.

In the experiment the target is Glucagon-like peptide 1 receptor (Homo sapiens, UniProt P43220). Description: Agonist activity at human GLP1R expressed in CHO cells assessed as stimulation of intracellular [3H]cAMP accumulation after 30 mins by scintillation proximity assay. Type of experiment: functional, cell-based. The essentials: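 CHO cells stably expressing human or mouse GLP-1R, grown in F-12 with 10% FBS plus Geneticin (0.4 mg/mL human, 1 mg/mL mouse), plated 2×10^4/well overnight. Half-log dilutions made in DMSO, then in DPBS with 0.1 mM IBMX and 0.05% BSA (final 1% DMSO). Cells exposed 30 min. cAMP read by SPA and converted to pmol via standard curve. Duplicates, at least three separate runs.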
Chain of Glucagon-like peptide 1 receptor (P43220 whole entry): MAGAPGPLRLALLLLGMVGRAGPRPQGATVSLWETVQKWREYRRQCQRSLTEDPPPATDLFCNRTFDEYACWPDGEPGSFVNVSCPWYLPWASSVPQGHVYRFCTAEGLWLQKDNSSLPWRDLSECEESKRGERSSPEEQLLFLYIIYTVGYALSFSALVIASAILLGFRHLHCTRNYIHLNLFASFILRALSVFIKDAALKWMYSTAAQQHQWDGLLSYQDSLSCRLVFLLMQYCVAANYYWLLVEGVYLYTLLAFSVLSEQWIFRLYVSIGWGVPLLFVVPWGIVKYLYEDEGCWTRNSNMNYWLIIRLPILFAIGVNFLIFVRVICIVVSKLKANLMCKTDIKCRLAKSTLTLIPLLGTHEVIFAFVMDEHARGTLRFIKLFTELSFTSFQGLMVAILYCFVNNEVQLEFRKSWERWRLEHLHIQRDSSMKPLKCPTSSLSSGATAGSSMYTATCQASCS
Take `COc1ccc(-c2ccc(C[C@H](NC(=O)[C@H](Cc3ccc(-c4ccccc4)cc3)NC(=O)[C@H](CC(=O)O)NC(=O)[C@H](CO)NC(=O)[C@@H](NC(=O)[C@H](Cc3ccccc3)NC(=O)[C@@H](NC(=O)CNC(=O)[C@H](CCC(=O)O)NC(=O)[C@H](C)NC(=O)[C@@H](N)Cc3cnc[nH]3)[C@@H](C)O)[C@@H](C)O)C(N)=O)cc2)cc1`: the pEC50 was 6.41.

Consider `Cc1ccc(-c2ccc(C[C@H](NC(=O)[C@H](Cc3ccc(-c4ccccc4)cc3)NC(=O)[C@H](CC(=O)O)NC(=O)[C@H](CO)NC(=O)[C@@H](NC(=O)[C@H](Cc3ccccc3)NC(=O)[C@@H](NC(=O)CNC(=O)[C@H](CCC(=O)O)NC(=O)[C@H](C)NC(=O)[C@@H](N)Cc3cnc[nH]3)[C@@H](C)O)[C@@H](C)O)C(N)=O)cc2)cc1`, for which the pEC50 was 6.57.

Take `CCc1ccccc1-c1ccc(C[C@H](NC(=O)[C@H](CC(=O)O)NC(=O)[C@H](CO)NC(=O)[C@@H](NC(=O)[C@H](Cc2ccccc2)NC(=O)[C@@H](NC(=O)CNC(=O)[C@H](CCC(=O)O)NC(=O)[C@H](C)NC(=O)[C@@H](N)Cc2cnc[nH]2)[C@@H](C)O)[C@@H](C)O)C(=O)N[C@@H](Cc2ccc(-c3ccccc3C)cc2)C(N)=O)cc1`: the pEC50 was 7.66.

As for `COc1ccc(-c2ccc(C[C@H](NC(=O)[C@H](CC(=O)O)NC(=O)[C@H](CO)NC(=O)[C@@H](NC(=O)[C@H](Cc3ccccc3)NC(=O)[C@@H](NC(=O)CNC(=O)[C@H](CCC(=O)O)NC(=O)[C@H](C)NC(=O)[C@@H](N)Cc3cnc[nH]3)[C@@H](C)O)[C@@H](C)O)C(=O)N[C@@H](Cc3ccc(-c4ccccc4C)cc3)C(N)=O)cc2)c(C)c1`, the pEC50 was 7.46.

On to `C[C@H](NC(=O)[C@@H](N)Cc1cnc[nH]1)C(=O)N[C@@H](CCC(=O)O)C(=O)NCC(=O)N[C@H](C(=O)N[C@@H](Cc1ccccc1)C(=O)N[C@H](C(=O)N[C@@H](CO)C(=O)N[C@@H](CC(=O)O)C(=O)N[C@@H](Cc1ccc(-c2ccccc2)cc1)C(=O)N[C@@H](Cc1ccc(-c2ccccc2)cc1)C(=O)O)[C@@H](C)O)[C@@H](C)O`, for which the pEC50 was below 5.00.

As for `COc1cccc(-c2ccc(C[C@H](NC(=O)[C@H](CC(=O)O)NC(=O)[C@H](CO)NC(=O)[C@@H](NC(=O)[C@H](Cc3ccccc3)NC(=O)[C@@H](NC(=O)CNC(=O)[C@H](CCC(=O)O)NC(=O)[C@H](C)NC(=O)[C@@H](N)Cc3cnc[nH]3)[C@@H](C)O)[C@@H](C)O)C(=O)N[C@@H](Cc3ccc(-c4ccccc4C)cc3)C(N)=O)cc2)c1`, the pEC50 was 6.02.

Regarding `C[C@H](NC(=O)[C@@H](N)Cc1cnc[nH]1)C(=O)N[C@@H](CCC(=O)O)C(=O)NCC(=O)N[C@H](C(=O)N[C@@H](Cc1ccccc1)C(=O)N[C@H](C(=O)N[C@@H](CO)C(=O)N[C@@H](CC(=O)O)C(=O)N[C@@H](Cc1ccc(-c2ccccc2)cc1)C(N)=O)[C@@H](C)O)[C@@H](C)O`, the pEC50 is below 5.00.

Regarding `CCc1ccccc1-c1ccc(C[C@H](NC(=O)[C@H](CC(=O)O)NC(=O)[C@H](CO)NC(=O)[C@@H](NC(=O)[C@H](Cc2ccccc2)NC(=O)[C@@H](NC(=O)CNC(=O)[C@H](CCC(=O)O)NC(=O)[C@H](C)NC(=O)[C@@H](N)Cc2cnc[nH]2)[C@@H](C)O)[C@@H](C)O)C(=O)N[C@@H](Cc2ccc(-c3ccccc3)cc2)C(N)=O)cc1`, the pEC50 is 7.57.

`Cc1cccc(-c2ccc(C[C@H](NC(=O)[C@H](Cc3ccc(-c4ccccc4)cc3)NC(=O)[C@H](CC(=O)O)NC(=O)[C@H](CO)NC(=O)[C@@H](NC(=O)[C@H](Cc3ccccc3)NC(=O)[C@@H](NC(=O)CNC(=O)[C@H](CCC(=O)O)NC(=O)[C@H](C)NC(=O)[C@@H](N)Cc3cnc[nH]3)[C@@H](C)O)[C@@H](C)O)C(N)=O)cc2)c1`: the pEC50 is 6.67.

Turning to `Cc1ccccc1-c1ccc(C[C@H](NC(=O)[C@H](Cc2ccc(-c3ccccc3)cc2)NC(=O)[C@H](CC(=O)O)NC(=O)[C@H](CO)NC(=O)[C@@H](NC(=O)[C@H](Cc2ccccc2)NC(=O)[C@@H](NC(=O)CNC(=O)[C@H](CCC(=O)O)NC(=O)[C@H](C)NC(=O)[C@@H](N)Cc2cnc[nH]2)[C@@H](C)O)[C@@H](C)O)C(N)=O)cc1`, the pEC50 is 6.32.
